In brackets after ≈: the same amount, converted by molar mass.
What was measured:
[1] = system: Mycobacterium tuberculosis; experiment: Antimycobacterial activity against Mycobacterium tuberculosis in GAS medium by microplate alamar blue assay; assay type: functional
In short: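 Microplate alamar blue assay against M. tuberculosis grown in glycerol-alanine-salts (GAS) medium. MIC is reported in µM.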

[2] = system: Mycobacterium tuberculosis; experiment: Antimycobacterial activity against Mycobacterium tuberculosis in 7H12 medium by microplate alamar blue assay; assay type: functional
In short: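 Microplate alamar blue assay against M. tuberculosis in 7H12 medium (7H9 plus casitone, palmitic acid, albumin and catalase). MIC is reported in µM.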

Pseudomonas aeruginosa [3] = experiment: Antibacterial activity against wild type Pseudomonas aeruginosa K799 after 21 hrs by Kirby-Bauer agar diffusion assay; assay type: functional
In short: (§1)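 Agar diffusion assay. Test solutions were made at 20 mM in DMSO and diluted 10-fold with MeOH to 2 mM. Plates were incubated at 37 °C for 21 h. Inhibition zone diameters are recorded in mm, with unclear or very unclear zones flagged.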

Mycolicibacterium vaccae [4] = experiment: Antibacterial activity against Mycobacterium vaccae IMET 10670 assessed as unclear inhibition zone after 44 hrs by Kirby-Bauer agar diffusion assay; assay type: functional
In short: (§2)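 Test solutions for the agar diffusion assay were 20 mM in DMSO, diluted 10-fold with MeOH to 2 mM. M. vaccae plates were incubated at 37 °C for 44 h. Inhibition zones are recorded in mm, with unclear or very unclear zones flagged.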

Escherichia coli [5] = experiment: Antibacterial activity against Escherichia coli DC2 after 21 hrs by Kirby-Bauer agar diffusion assay; assay type: functional; in short: as §1
Mycolicibacterium vaccae [6] = experiment: Antibacterial activity against Mycobacterium vaccae IMET 10670 after 44 hrs by Kirby-Bauer agar diffusion assay; assay type: functional; in short: as §2
Micrococcus luteus [7] = experiment: Antibacterial activity against Micrococcus luteus ATCC 10240 after 21 hrs by Kirby-Bauer agar diffusion assay; assay type: functional; in short: as §1
Bacillus spizizenii [8] = experiment: Antibacterial activity against Bacillus subtilis ATCC 6633 after 21 hrs by Kirby-Bauer agar diffusion assay; assay type: functional; in short: as §1
Staphylococcus aureus = experiment: Antibacterial activity against Staphylococcus aureus SG511 after 21 hrs by Kirby-Bauer agar diffusion assay; assay type: functional; in short: as §1
Pseudomonas aeruginosa [9] = experiment: Antibacterial activity against Pseudomonas aeruginosa K799/61 after 21 hrs by Kirby-Bauer agar diffusion assay; assay type: functional; in short: as §1
Pseudomonas aeruginosa [10] = experiment: Antibacterial activity against Pseudomonas aeruginosa K799/61 assessed as unclear inhibition zone after 21 hrs by Kirby-Bauer agar diffusion assay; assay type: functional; in short: as §1
Mycolicibacterium vaccae [11] = experiment: Antibacterial activity against Mycobacterium vaccae IMET 10670 assessed as very unclear inhibition zone after 44 hrs by Kirby-Bauer agar diffusion assay; assay type: functional; in short: as §2
Micrococcus luteus [12] = experiment: Antibacterial activity against Micrococcus luteus ATCC 10240 assessed as very unclear inhibition zone after 21 hrs by Kirby-Bauer agar diffusion assay; assay type: functional; in short: as §1
Bacillus spizizenii [13] = experiment: Antibacterial activity against Bacillus subtilis ATCC 6633 at 1.66 microg/ml after 21 hrs by Kirby-Bauer agar diffusion assay; assay type: functional; settings: ATCC 6633, 21 h, read-out: DIZ
Pseudomonas aeruginosa [14] = experiment: microbe, parasite or virus in culture; settings: K799/61, 21 h, read-out: DIZ
Pseudomonas aeruginosa [15] = experiment: Antibacterial activity against wild type Pseudomonas aeruginosa K799 assessed as unclear inhibition zone after 21 hrs by Kirby-Bauer agar diffusion assay; assay type: functional; in short: as §1
Escherichia coli [16] = experiment: Antibacterial activity against Escherichia coli DC2 assessed as unclear inhibition zone after 21 hrs by Kirby-Bauer agar diffusion assay; assay type: functional; in short: as §1

SMILES | MIC [1] | MIC [2] | diameter of the inhibition zone (DIZ) (Pseudomonas aeruginosa [3]) | diameter of the inhibition zone (DIZ) (Mycolicibacterium vaccae [6]) | diameter of the inhibition zone (DIZ) (Micrococcus luteus [7]) | diameter of the inhibition zone (DIZ) (Bacillus spizizenii [8]) | diameter of the inhibition zone (DIZ) (Staphylococcus aureus) | other results
O=C(NO)c1cc([N+](=O)[O-])cc(C(F)(F)F)c1 | > 100 µM | 19.5 µM (≈ 4.87 µg/mL) | – | – | – | – | – | –
CCOc1ccc(C(=O)NOCc2ccccc2)cc1 | 47.3 µM (≈ 12.8 µg/mL) | > 100 µM | – | – | – | – | – | –
O=C(NOCc1ccccc1)c1cc(Br)cc(C(F)(F)F)c1 | 80.5 µM (≈ 30.1 µg/mL) | > 100 µM | 0 mm | 26 mm | 16 mm | 17.5 mm | 20 mm | diameter of the inhibition zone (DIZ) (Mycolicibacterium vaccae [4]): 32 mm; diameter of the inhibition zone (DIZ) (Escherichia coli [5]): 10 mm; diameter of the inhibition zone (DIZ) (Pseudomonas aeruginosa [9]): 0 mm
O=C(NOCc1ccccc1)c1ccc(Cl)cc1 | 15.5 µM (≈ 4.07 µg/mL) | 47.3 µM (≈ 12.4 µg/mL) | 14 mm | 15 mm | 19 mm | 19 mm | 19 mm | diameter of the inhibition zone (DIZ) (Escherichia coli [5]): 0 mm; diameter of the inhibition zone (DIZ) (Pseudomonas aeruginosa [9]): 14 mm
CCOc1ccc(C(=O)NO)cc1 | > 100 µM | 48.1 µM (≈ 8.71 µg/mL) | 0 mm | 0 mm | 0 mm | 20 mm | 17 mm | diameter of the inhibition zone (DIZ) (Pseudomonas aeruginosa [10]): 14 mm; diameter of the inhibition zone (DIZ) (Escherichia coli [5]): 0 mm
C=CCONC(=O)c1ccccc1 | > 100 µM | > 100 µM | – | – | – | – | – | –
COC(=O)c1cc([N+](=O)[O-])cc(C(F)(F)F)c1 | 30 µM (≈ 7.46 µg/mL) | > 100 µM | – | – | – | – | – | –
C=CCONC(=O)c1ccc([N+](=O)[O-])cc1 | 37.6 µM (≈ 8.36 µg/mL) | > 100 µM | – | – | – | – | – | –
O=C(NO)c1ccc(Cl)cc1 | > 100 µM | > 100 µM | 0 mm | – | 0 mm | 0 mm | 0 mm | diameter of the inhibition zone (DIZ) (Pseudomonas aeruginosa [10]): 18 mm; diameter of the inhibition zone (DIZ) (Mycolicibacterium vaccae [11]): 15.5 mm; diameter of the inhibition zone (DIZ) (Escherichia coli [5]): 16 mm
O=C(NOCc1ccccc1)c1ccccc1 | 48.5 µM (≈ 11 µg/mL) | > 100 µM | – | – | – | – | – | –
O=C(NO)c1ccc([N+](=O)[O-])cc1 | 0.71 µM (≈ 0.129 µg/mL) | 7.79 µM (≈ 1.42 µg/mL) | 13 mm | 30 mm | 0 mm | 0 mm | 0 mm | diameter of the inhibition zone (DIZ) (Mycolicibacterium vaccae [4]): 33 mm; diameter of the inhibition zone (DIZ) (Escherichia coli [5]): 0 mm; diameter of the inhibition zone (DIZ) (Pseudomonas aeruginosa [9]): 0 mm
O=C(NOCc1ccccc1)c1ccc(F)cc1 | 42.3 µM (≈ 10.4 µg/mL) | > 100 µM | – | – | – | – | – | –
C=CCONC(=O)c1cc([N+](=O)[O-])cc(C(F)(F)F)c1 | 43.2 µM (≈ 12.5 µg/mL) | > 100 µM | – | – | – | – | – | –
O=C(CC(=O)OCc1ccc([N+](=O)[O-])cc1)NO | > 100 µM | > 100 µM | – | – | – | – | – | –
CO[C@H]1/C=C/O[C@@]2(C)Oc3c(C)c(O)c4c(O)c(c(/C=N/N5CCN(C)CC5)c(O)c4c3C2=O)NC(=O)/C(C)=C\C=C\[C@H](C)[C@H](O)[C@@H](C)[C@@H](O)[C@@H](C)[C@H](OC(C)=O)[C@@H]1C [RIFAMPIN] | < 0.016 µM | 0.03 µM (≈ 0.0247 µg/mL) | – | – | – | – | – | –
CC(C)(C)[Si](C)(C)ONC(=O)CC(=O)OCc1ccc([N+](=O)[O-])cc1 | 3.04 µM (≈ 1.12 µg/mL) | > 100 µM | – | – | – | – | – | –
O=C(NOCc1ccccc1)c1cc([N+](=O)[O-])cc(C(F)(F)F)c1 | 10.7 µM (≈ 3.62 µg/mL) | > 100 µM | 0 mm | 45 mm | 14 mm | 16 mm | 20 mm | diameter of the inhibition zone (DIZ) (Escherichia coli [5]): 0 mm; diameter of the inhibition zone (DIZ) (Micrococcus luteus [12]): 20 mm; diameter of the inhibition zone (DIZ) (Pseudomonas aeruginosa [9]): 0 mm
O=C(O)c1cn(C2CC2)c2cc(N3CCNCC3)c(F)cc2c1=O [CIPROFLOXACIN] | – | – | 23 mm | 20 mm | 0 mm | – | 18 mm | zone of inhibition at 1.66 µg/mL (Bacillus spizizenii [13]): 19 mm; zone of inhibition at 1.66 µg/mL (Pseudomonas aeruginosa [14]): 26 mm; diameter of the inhibition zone (DIZ) (Pseudomonas aeruginosa [9]): 19 mm
CC(C)(C)[Si](C)(C)ONC(=O)c1ccccc1 | 24.3 µM (≈ 6.11 µg/mL) | > 50 µM | 14 mm | 26 mm | 0 mm | 0 mm | 0 mm | diameter of the inhibition zone (DIZ) (Pseudomonas aeruginosa [15]): 18 mm; diameter of the inhibition zone (DIZ) (Escherichia coli [5]): 0 mm; diameter of the inhibition zone (DIZ) (Pseudomonas aeruginosa [9]): 0 mm
O=C(NO)c1ccc(F)cc1 | > 100 µM | > 100 µM | – | – | – | – | – | –
C=CCONC(=O)CC(=O)OCc1ccc([N+](=O)[O-])cc1 | 98.6 µM (≈ 29 µg/mL) | 98.7 µM (≈ 29 µg/mL) | – | – | – | – | – | –
O=C(NOCc1ccccc1)c1ccc([N+](=O)[O-])cc1 | 13.6 µM (≈ 3.7 µg/mL) | 90.4 µM (≈ 24.6 µg/mL) | – | – | – | – | – | –
O=C(CC(=O)OCc1ccccc1)NOCc1ccccc1 | 27.1 µM (≈ 8.11 µg/mL) | 86.6 µM (≈ 25.9 µg/mL) | – | – | – | – | – | –
CC(C)(C)[Si](C)(C)ONC(=O)c1cc([N+](=O)[O-])cc(C(F)(F)F)c1 | > 100 µM | > 100 µM | 0 mm | 14 mm | 0 mm | 20 mm | 0 mm | diameter of the inhibition zone (DIZ) (Escherichia coli [16]): 17 mm; diameter of the inhibition zone (DIZ) (Pseudomonas aeruginosa [9]): 0 mm
